According to ChEMBL document CHEMBL2157941, “Synthesis and characterization of some new quinoline based derivatives endowed with broad spectrum antimicrobial potency” (2012):
≈ marks a conversion by molar mass, not a printed value.

Columns and labels:
Format in all cases: functional
[1] = test system: Aspergillus niger; assay: Antifungal activity against Aspergillus niger MTCC 282 after 48 hrs by serial broth dilution method; conditions: MTCC 282, 48 h
Outline: (§1)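 Read-out was the individual minimum inhibitory concentration for each bacterial or fungal strain.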

[2] = test system: Staphylococcus aureus; assay: Antibacterial activity against Staphylococcus aureus MTCC 96 after 24 hrs by serial broth dilution method; conditions: MTCC 96, 24 h; outline: as §1
[3] = test system: Candida albicans; assay: Antifungal activity against Candida albicans MTCC 227 after 48 hrs by serial broth dilution method; conditions: MTCC 227, 48 h; outline: as §1
[4] = test system: Pseudomonas aeruginosa; assay: Antibacterial activity against Pseudomonas aeruginosa MTCC 1688 after 24 hrs by serial broth dilution method; conditions: MTCC 1688, 24 h; outline: as §1
[5] = test system: Escherichia coli; assay: Antibacterial activity against Escherichia coli MTCC 443 after 24 hrs by serial broth dilution method; conditions: MTCC 443, 24 h; outline: as §1
[6] = test system: Aspergillus clavatus; assay: Antifungal activity against Aspergillus clavatus MTCC 1323 after 48 hrs by serial broth dilution method; conditions: MTCC 1323, 48 h; outline: as §1
[7] = test system: Streptococcus pyogenes; assay: Antibacterial activity against Streptococcus pyogenes MTCC 442 after 24 hrs by serial broth dilution method; conditions: MTCC 442, 24 h; outline: as §1

SMILES	MIC [1] [µg/mL]	MIC [2] [µg/mL]	MIC [3] [µg/mL]	MIC [4] [µg/mL]	MIC [5] [µg/mL]	MIC [6] [µg/mL]	MIC [7] [µg/mL]
O=C1CSC(N2N=C(c3ccccc3F)CC2c2cc3cc(F)ccc3nc2Cl)=N1 (centres undefined)	50 (≈ 113 µM)	100 (≈ 226 µM)	250 (≈ 564 µM)	50 (≈ 113 µM)	25 (≈ 56.4 µM)	500 (≈ 1130 µM)	100 (≈ 226 µM)
O=C(CN1CCOCC1)Nc1nc(-c2ccc([N+](=O)[O-])cc2)cc(-c2cc3cc(F)ccc3nc2Cl)n1	100 (≈ 191 µM)	100 (≈ 191 µM)	100 (≈ 191 µM)	50 (≈ 95.6 µM)	25 (≈ 47.8 µM)	50 (≈ 95.6 µM)	100 (≈ 191 µM)
O=C(CN1CCOCC1)Nc1nc(-c2ccccc2Cl)cc(-c2cc3cc(F)ccc3nc2Cl)n1	100 (≈ 195 µM)	100 (≈ 195 µM)	500 (≈ 976 µM)	100 (≈ 195 µM)	50 (≈ 97.6 µM)	100 (≈ 195 µM)	100 (≈ 195 µM)
O=C1CSC(N2N=C(c3cccc(F)c3)CC2c2cc3cc(F)ccc3nc2Cl)=N1 (centres undefined)	500 (≈ 1130 µM)	500 (≈ 1130 µM)	100 (≈ 226 µM)	250 (≈ 564 µM)	500 (≈ 1130 µM)	500 (≈ 1130 µM)	500 (≈ 1130 µM)
O=C(CN1CCOCC1)Nc1nc(-c2ccc(F)cc2)cc(-c2cc3cc(F)ccc3nc2Cl)n1	100 (≈ 202 µM)	100 (≈ 202 µM)	100 (≈ 202 µM)	50 (≈ 101 µM)	50 (≈ 101 µM)	100 (≈ 202 µM)	100 (≈ 202 µM)
O=C1CSC(N2N=C(c3ccccc3)CC2c2cc3cc(F)ccc3nc2Cl)=N1 (centres undefined)	1000 (≈ 2350 µM)	500 (≈ 1180 µM)	1000 (≈ 2350 µM)	250 (≈ 588 µM)	500 (≈ 1180 µM)	500 (≈ 1180 µM)	1000 (≈ 2350 µM)
O=C(CN1CCOCC1)Nc1nc(-c2cccc(F)c2)cc(-c2cc3cc(F)ccc3nc2Cl)n1	250 (≈ 504 µM)	250 (≈ 504 µM)	250 (≈ 504 µM)	100 (≈ 202 µM)	100 (≈ 202 µM)	250 (≈ 504 µM)	250 (≈ 504 µM)
O=C1CSC(N2N=C(c3cccc([N+](=O)[O-])c3)CC2c2cc3cc(F)ccc3nc2Cl)=N1 (centres undefined)	100 (≈ 213 µM)	1000 (≈ 2130 µM)	500 (≈ 1060 µM)	500 (≈ 1060 µM)	250 (≈ 532 µM)	50 (≈ 106 µM)	500 (≈ 1060 µM)
O=C(CN1CCOCC1)Nc1nc(-c2ccccc2O)cc(-c2cc3cc(F)ccc3nc2Cl)n1	250 (≈ 506 µM)	500 (≈ 1010 µM)	1000 (≈ 2020 µM)	500 (≈ 1010 µM)	1000 (≈ 2020 µM)	500 (≈ 1010 µM)	500 (≈ 1010 µM)
COc1ccc(-c2cc(-c3cc4cc(F)ccc4nc3Cl)nc(NC(=O)CN3CCOCC3)n2)cc1	250 (≈ 492 µM)	500 (≈ 984 µM)	1000 (≈ 1970 µM)	250 (≈ 492 µM)	500 (≈ 984 µM)	500 (≈ 984 µM)	250 (≈ 492 µM)
O=C1CSC(N2N=C(c3ccccc3Cl)CC2c2cc3cc(F)ccc3nc2Cl)=N1 (centres undefined)	100 (≈ 218 µM)	250 (≈ 544 µM)	500 (≈ 1090 µM)	100 (≈ 218 µM)	50 (≈ 109 µM)	50 (≈ 109 µM)	50 (≈ 109 µM)
O=C1CSC(N2N=C(c3ccc(O)cc3)CC2c2cc3cc(F)ccc3nc2Cl)=N1 (centres undefined)	500 (≈ 1130 µM)	500 (≈ 1130 µM)	1000 (≈ 2270 µM)	250 (≈ 567 µM)	500 (≈ 1130 µM)	1000 (≈ 2270 µM)	250 (≈ 567 µM)
O=C(CN1CCOCC1)Nc1nc(-c2ccc(Cl)cc2)cc(-c2cc3cc(F)ccc3nc2Cl)n1	100 (≈ 195 µM)	250 (≈ 488 µM)	250 (≈ 488 µM)	50 (≈ 97.6 µM)	100 (≈ 195 µM)	100 (≈ 195 µM)	100 (≈ 195 µM)
O=C(CN1CCOCC1)Nc1nc(-c2ccccc2[N+](=O)[O-])cc(-c2cc3cc(F)ccc3nc2Cl)n1	50 (≈ 95.6 µM)	50 (≈ 95.6 µM)	100 (≈ 191 µM)	100 (≈ 191 µM)	100 (≈ 191 µM)	100 (≈ 191 µM)	50 (≈ 95.6 µM)
O=C1CSC(N2N=C(c3ccc([N+](=O)[O-])cc3)CC2c2cc3cc(F)ccc3nc2Cl)=N1 (centres undefined)	100 (≈ 213 µM)	250 (≈ 532 µM)	250 (≈ 532 µM)	100 (≈ 213 µM)	50 (≈ 106 µM)	100 (≈ 213 µM)	50 (≈ 106 µM)
O=C1CSC(N2N=C(c3ccc(Cl)cc3)CC2c2cc3cc(F)ccc3nc2Cl)=N1 (centres undefined)	50 (≈ 109 µM)	50 (≈ 109 µM)	500 (≈ 1090 µM)	250 (≈ 544 µM)	500 (≈ 1090 µM)	100 (≈ 218 µM)	50 (≈ 109 µM)
O=C(CN1CCOCC1)Nc1nc(-c2ccc(O)cc2)cc(-c2cc3cc(F)ccc3nc2Cl)n1	500 (≈ 1010 µM)	1000 (≈ 2020 µM)	500 (≈ 1010 µM)	1000 (≈ 2020 µM)	500 (≈ 1010 µM)	1000 (≈ 2020 µM)	1000 (≈ 2020 µM)
O=C(CN1CCOCC1)Nc1nc(-c2ccccc2)cc(-c2cc3cc(F)ccc3nc2Cl)n1	500 (≈ 1050 µM)	500 (≈ 1050 µM)	1000 (≈ 2090 µM)	500 (≈ 1050 µM)	250 (≈ 523 µM)	250 (≈ 523 µM)	250 (≈ 523 µM)
O=C(O)c1cn(C2CC2)c2cc(N3CCNCC3)c(F)cc2c1=O [CIPROFLOXACIN]		50 (≈ 151 µM)			25 (≈ 75.4 µM)		50 (≈ 151 µM)
O=C1CSC(N2N=C(c3ccc(F)cc3)CC2c2cc3cc(F)ccc3nc2Cl)=N1 (centres undefined)	250 (≈ 564 µM)	100 (≈ 226 µM)	1000 (≈ 2260 µM)	50 (≈ 113 µM)	50 (≈ 113 µM)	100 (≈ 226 µM)	25 (≈ 56.4 µM)
O=C1CSC(N2N=C(c3ccccc3[N+](=O)[O-])CC2c2cc3cc(F)ccc3nc2Cl)=N1 (centres undefined)	25 (≈ 53.2 µM)	100 (≈ 213 µM)	100 (≈ 213 µM)	12.5 (≈ 26.6 µM)	25 (≈ 53.2 µM)	12.5 (≈ 26.6 µM)	25 (≈ 53.2 µM)
COC1=CC(=O)C[C@@H](C)[C@]12Oc1c(Cl)c(OC)cc(OC)c1C2=O [GRISEOFULVIN]	100 (≈ 283 µM)		500 (≈ 1420 µM)			100 (≈ 283 µM)	
O=C1CSC(N2N=C(c3ccccc3O)CC2c2cc3cc(F)ccc3nc2Cl)=N1 (centres undefined)	1000 (≈ 2270 µM)	1000 (≈ 2270 µM)	1000 (≈ 2270 µM)	500 (≈ 1130 µM)	250 (≈ 567 µM)	1000 (≈ 2270 µM)	500 (≈ 1130 µM)
O=C(CN1CCOCC1)Nc1nc(-c2cccc([N+](=O)[O-])c2)cc(-c2cc3cc(F)ccc3nc2Cl)n1	100 (≈ 191 µM)	250 (≈ 478 µM)	250 (≈ 478 µM)	100 (≈ 191 µM)	250 (≈ 478 µM)	500 (≈ 956 µM)	100 (≈ 191 µM)
O=C(CN1CCOCC1)Nc1nc(-c2ccccc2F)cc(-c2cc3cc(F)ccc3nc2Cl)n1	50 (≈ 101 µM)	50 (≈ 101 µM)	100 (≈ 202 µM)	25 (≈ 50.4 µM)	12.5 (≈ 25.2 µM)	25 (≈ 50.4 µM)	50 (≈ 101 µM)
COc1ccc(C2=NN(C3=NC(=O)CS3)C(c3cc4cc(F)ccc4nc3Cl)C2)cc1 (centres undefined)	500 (≈ 1100 µM)	500 (≈ 1100 µM)	1000 (≈ 2200 µM)	1000 (≈ 2200 µM)	1000 (≈ 2200 µM)	500 (≈ 1100 µM)	1000 (≈ 2200 µM)
